From ChEMBL document CHEMBL2176935, “Discovery and lead optimization of a novel series of CC chemokine receptor 1 (CCR1)-selective piperidine antagonists via parallel synthesis” (J Med Chem, 2012) come the findings set out here.

pIC50: −log10 of the molar value.

The target in this test is T1, C-C chemokine receptor type 1 (Homo sapiens, UniProt P32246).
T1 sequence (P32246 whole entry): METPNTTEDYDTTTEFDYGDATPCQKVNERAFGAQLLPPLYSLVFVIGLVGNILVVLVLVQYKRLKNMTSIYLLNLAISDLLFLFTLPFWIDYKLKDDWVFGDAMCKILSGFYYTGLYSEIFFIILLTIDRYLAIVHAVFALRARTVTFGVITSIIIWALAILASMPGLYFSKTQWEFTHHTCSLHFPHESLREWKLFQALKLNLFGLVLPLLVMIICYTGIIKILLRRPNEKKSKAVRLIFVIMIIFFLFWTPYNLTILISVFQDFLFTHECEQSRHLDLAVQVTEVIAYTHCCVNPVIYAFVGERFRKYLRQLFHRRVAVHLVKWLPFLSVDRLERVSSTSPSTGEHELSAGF
The test is described as follows: Displacement of [125I]MIP-1alpha from CCR1 in human THP1 cells. In kind it is cell-based, THP-1. The method in brief: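 THP-1 cells, 1 × 105, mixed with WGA PS SPA beads in RPMI 1640 (no phenol red) with 50 mM HEPES, 5 mM MgCl2, 1 mM CaCl2, 0.1% BSA. Compound in 3-fold dilutions, 8 μM to 140 pM final. [125I]-MIP-1α at 0.1 nM final. Incubated 12 h at room temperature, imaged by LEADseeker. Duplicates; IC50 from four-parameter logistic fit after nonspecific correction.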
In general terms: Displacement assays read how much labelled ligand stays bound in the presence of the test substance.
Regarding `CC(C)[C@@H](NC(=O)Cc1cccc(Cl)c1)C(=O)N1CCC(c2ccc(Cl)cc2)CC1`, the pIC50 – broadly, the IC50 on a negative log10 scale, so that one unit is a factor of ten – is 7.35.

As for `CC(C)[C@@H](NC(=O)Cc1ccccc1F)C(=O)N1CCC(c2ccc(Cl)cc2)CC1`, the pIC50 was 7.89.

`CC(C)[C@@H](NC(=O)Cc1cccc(F)c1)C(=O)N1CCC(c2ccc(Cl)cc2)CC1` showed a negative-log IC50 (pIC50) of 7.36.

Compound `CC(C)[C@@H](NC(=O)Cc1ccc(Cl)cc1)C(=O)N1CCC(c2ccc(Cl)cc2)CC1` had a pIC50 of 6.94.

`Cc1ccc(CC(=O)N[C@@H](C(=O)N2CCC(c3ccc(Cl)cc3)CC2)C(C)C)cc1` showed a pIC50 of 6.85.

Regarding `Cc1ccccc1CCC(=O)N[C@@H](C(=O)N1CCC(c2ccc(Cl)cc2)CC1)C(C)C`, the pIC50 was 7.72.

In the case of `Cc1cccc(CCC(=O)N[C@@H](C(=O)N2CCC(c3ccc(Cl)cc3)CC2)C(C)C)c1`, the pIC50 was 7.66.

`CC(C)[C@@H](NC(=O)CCc1ccccc1F)C(=O)N1CCC(c2ccc(Cl)cc2)CC1` showed a pIC50 of 7.74.

Regarding `CC(C)[C@@H](NC(=O)CCc1ccc(F)cc1)C(=O)N1CCC(c2ccc(Cl)cc2)CC1`, the pIC50 was 7.15.

Regarding `Cc1ccc(CCC(=O)N[C@@H](C(=O)N2CCC(c3ccc(Cl)cc3)CC2)C(C)C)cc1`, the pIC50 is 6.98.

The compound `CC(C)[C@@H](NC(=O)c1nc2ccccc2s1)C(=O)N1CCC(c2ccc(Cl)cc2)CC1` showed a pIC50 of 7.74.

For `CC(C)[C@@H](NC(=O)c1cc2ccccc2s1)C(=O)N1CCC(c2ccc(Cl)cc2)CC1`, the pIC50 was 7.24.

The compound `CC[C@@H](C)[C@@H](NC(=O)c1ccccc1)C(=O)N1CCC(c2ccc(Cl)cc2)CC1` showed a pIC50 of 7.35.

On to `O=C(N[C@@H](C(=O)N1CCC(c2ccc(Cl)cc2)CC1)C1CCCCC1)c1ccccc1`, for which the pIC50 is 6.92.

For the compound `CC[C@@H](NC(=O)Cc1ccccc1)C(=O)N1CCC(c2ccc(Cl)cc2)CC1`, the pIC50 was 7.30.

For the compound `CC(C)[C@@H](NC(=O)Cc1ccccc1)C(=O)N1CCC(c2ccc(Cl)cc2)CC1`, the pIC50 is 7.52.

The compound `CC[C@@H](C)[C@@H](NC(=O)Cc1ccccc1)C(=O)N1CCC(c2ccc(Cl)cc2)CC1` showed a pIC50 of 7.42.

Regarding `CC[C@@H](NC(=O)CCc1ccccc1)C(=O)N1CCC(c2ccc(Cl)cc2)CC1`, the negative logarithm of the IC50 (pIC50) is 7.07.

Regarding `CC(C)[C@@H](NC(=O)CCc1ccccc1)C(=O)N1CCC(c2ccc(Cl)cc2)CC1`, the pIC50 is 7.40.

Turning to `CC[C@@H](C)[C@@H](NC(=O)CCc1ccccc1)C(=O)N1CCC(c2ccc(Cl)cc2)CC1`, the pIC50 is 7.18.

Consider `CC(C)[C@@H](NC(=O)C1CCCC1)C(=O)N1CCC(c2ccc(Cl)cc2)CC1`, for which the negative logarithm of the IC50 (pIC50) is 7.15.

The compound `CC(C)CCC(=O)N[C@@H](C(=O)N1CCC(c2ccc(Cl)cc2)CC1)C(C)C` gave a negative logarithm of the IC50 (pIC50) of 7.59.

Regarding `CC(C)[C@@H](NC(=O)CC1CC1)C(=O)N1CCC(c2ccc(Cl)cc2)CC1`, the pIC50 is 7.34.

On to `CC(C)[C@@H](NC(=O)CC1CCCC1)C(=O)N1CCC(c2ccc(Cl)cc2)CC1`, for which the pIC50 was 7.70.

`CC(C)[C@@H](NC(=O)CC1CCCCC1)C(=O)N1CCC(c2ccc(Cl)cc2)CC1` showed a pIC50 of 8.10.

`CC(C)[C@@H](NC(=O)c1cccc(F)c1)C(=O)N1CCC(c2ccc(Cl)cc2)CC1` showed a pIC50 of 7.62.

`CC(C)[C@@H](NC(=O)c1ccc(F)cc1)C(=O)N1CCC(c2ccc(Cl)cc2)CC1`: the pIC50 is 6.93.

The compound `CC(C)[C@@H](NC(=O)c1ccc(F)c(F)c1)C(=O)N1CCC(c2ccc(Cl)cc2)CC1` gave a pIC50 of 7.85.

Take `Cc1ccccc1C(=O)N[C@@H](C(=O)N1CCC(c2ccc(Cl)cc2)CC1)C(C)C`: the pIC50 is 7.49.

For `Cc1ccc(C(=O)N[C@@H](C(=O)N2CCC(c3ccc(Cl)cc3)CC2)C(C)C)cc1`, the pIC50 was 7.60.

`Cc1cccc(C(=O)N[C@@H](C(=O)N2CCC(c3ccc(Cl)cc3)CC2)C(C)C)c1C` gave a pIC50 of 7.00.

For the compound `Cc1cccc(C)c1C(=O)N[C@@H](C(=O)N1CCC(c2ccc(Cl)cc2)CC1)C(C)C`, the pIC50 is 6.75.

Regarding `CC(C)C(NC(=O)c1ccc2ccccc2c1)C(=O)N1CCC(c2ccc(Cl)cc2)CC1` (stereo not given), the pIC50 was 7.10.

Consider `CC(C)C(NC(=O)Cc1ccccc1)C(=O)N1CCC(c2ccc(Cl)cc2)CC1` (stereo not given), for which the pIC50 is 7.40.

For `CC(C)C(NC(=O)CCc1ccccc1)C(=O)N1CCC(c2ccc(Cl)cc2)CC1` (stereo not given), the pIC50 is 7.46.

Compound `CC(C)[C@@H](NC(=O)CCCc1ccccc1)C(=O)N1CCC(c2ccc(Cl)cc2)CC1` gave a pIC50 of 7.02.

For `CC(C)C(NC(=O)Oc1ccccc1)C(=O)N1CCC(c2ccc(Cl)cc2)CC1` (stereo not given), the pIC50 was 6.58.

Compound `CC(C)C(NC(=O)OCc1ccccc1)C(=O)N1CCC(c2ccc(Cl)cc2)CC1` (stereo not given) had a pIC50 of 5.97.

`CC(C)C(NS(=O)(=O)Cc1ccccc1)C(=O)N1CCC(c2ccc(Cl)cc2)CC1` (stereo not given): the pIC50 is 6.52.

`CC(C)[C@@H](NC(=O)Nc1ccccc1)C(=O)N1CCC(c2ccc(Cl)cc2)CC1` had a negative logarithm of the IC50 (pIC50) of 6.21.

`CC(C)[C@@H](NC(=O)NCc1ccccc1)C(=O)N1CCC(c2ccc(Cl)cc2)CC1` gave a pIC50 of 6.74.

`CC(C)[C@@H](NC(=O)NCCc1ccccc1)C(=O)N1CCC(c2ccc(Cl)cc2)CC1` showed a pIC50 of 6.27.

`CC(C)[C@H](NC(=O)c1ccccc1)C(=O)N1CCC(c2ccc(Cl)cc2)CC1` showed a pIC50 of 4.83.

On to `CC[C@@H](NC(=O)CC(C)C)C(=O)N1CCC(c2ccc(Cl)cc2)CC1`, for which the pIC50 is 6.82.

`CC(C)CC(=O)N[C@@H](C(=O)N1CCC(c2ccc(Cl)cc2)CC1)C(C)C`: the pIC50 is 7.49.

Regarding `CC[C@@H](C)[C@@H](NC(=O)CC(C)C)C(=O)N1CCC(c2ccc(Cl)cc2)CC1`, the pIC50 is 7.47.

The compound `CC[C@@H](NC(=O)c1ccccc1)C(=O)N1CCC(c2ccc(Cl)cc2)CC1` showed a pIC50 of 6.92.

In the case of `CC(C)C(NC(=O)OCc1ccccc1)C(=O)N1CCC(O)(c2ccc(Cl)cc2)CC1` (stereo not given), the pIC50 was 6.07.

As for `CC(C)C(NC(=O)c1ccccc1)C(=O)N1CCC(O)(c2ccc(F)cc2)CC1` (stereo not given), the pIC50 is 6.03.

`CC(C)C(NC(=O)c1ccccc1)C(=O)N1CCC(O)(c2ccc(Br)cc2)CC1` (stereo not given) had a negative-log IC50 (pIC50) of 6.76.

Regarding `CC(C)C(NC(=O)c1ccccc1)C(=O)N1CC=C(c2ccc(Cl)cc2)CC1` (stereo not given), the pIC50 was 6.73.

Take `CC(C)C(NC(=O)c1ccccc1)C(=O)N1CCC(c2ccc(F)cc2)CC1` (stereo not given): the pIC50 is 6.37.

The compound `CC(C)C(NC(=O)c1ccccc1)C(=O)N1CCC(c2ccc(Cl)cc2)CC1` (stereo not given) had a pIC50 of 7.26.

`CC(C)C(NC(=O)c1ccccc1)C(=O)N1CCN(c2ccc(Cl)cc2)CC1` (stereo not given) gave a pIC50 of 6.28.

As for `CC(C)C(NC(=O)c1ccccc1)C(=O)N1CCN(c2ccc(Cl)c(Cl)c2)CC1` (stereo not given), the pIC50 was 6.43.

In turn, `CC(C)C(=O)NC(C(=O)N1CCC(c2ccc(Cl)cc2)CC1)C(C)C` (stereo not given) showed a pIC50 of 6.41.

Take `CC(C)CC(NC(=O)c1ccccc1)C(=O)N1CCC(c2ccc(Cl)cc2)CC1` (stereo not given): the pIC50 is 6.89.

Turning to `CC(C)(C)C(NC(=O)c1ccccc1)C(=O)N1CCC(c2ccc(Cl)cc2)CC1` (stereo not given), the pIC50 was 6.59.

The compound `Cc1ccccc1C(=O)NC(C(=O)N1CCC(c2ccc(Cl)cc2)CC1)C(C)C` (stereo not given) showed a pIC50 of 7.44.

On to `Cc1ccccc1C(=O)NC(CC(C)C)C(=O)N1CCC(c2ccc(Cl)cc2)CC1` (stereo not given), for which the pIC50 was 7.06.

In turn, `Cc1ccccc1C(=O)NC(C(=O)N1CCC(c2ccc(Cl)cc2)CC1)C(C)(C)C` (stereo not given) gave a pIC50 of 6.58.

The compound `CC(O)C(NC(=O)c1ccccc1)C(=O)N1CCC(O)(c2ccc(Cl)cc2)CC1` (stereo not given) gave a pIC50 of 5.55.

As for `C/C=C(/NC(=O)c1ccccc1)C(=O)N1CCC(O)(c2ccc(Cl)cc2)CC1`, the pIC50 is 6.43.

`CC(C)C(NC(=O)c1ccccc1)C(=O)N1CCC(O)(c2ccc(Cl)cc2)CC1` (stereo not given) showed a pIC50 of 6.74.

The compound `CCCC(NC(=O)c1ccccc1)C(=O)N1CCC(O)(c2ccc(Cl)cc2)CC1` (stereo not given) had a pIC50 of 6.28.

Regarding `CC(C)CC(NC(=O)c1ccccc1)C(=O)N1CCC(O)(c2ccc(Cl)cc2)CC1` (stereo not given), the pIC50 is 6.49.

With `CSCCC(NC(=O)c1ccccc1)C(=O)N1CCC(O)(c2ccc(Cl)cc2)CC1` (stereo not given), the pIC50 was 6.27.

For `CCCC(NC(=O)c1ccccc1)C(=O)N1CCC(c2ccc(Cl)cc2)CC1` (racemic), the pIC50 is 6.92.

As to `CCCC(NC(=O)c1ccccc1C)C(=O)N1CCC(c2ccc(Cl)cc2)CC1` (racemic), the pIC50 was 6.82.

In turn, `CCCC(NC(=O)c1ccc2ccccc2c1)C(=O)N1CCC(c2ccc(Cl)cc2)CC1` (racemic) showed a pIC50 of 6.72.
